Activity calls are given as the source filed them. The rule behind the calls is not given here.
Assays:
[1] = Half life in mouse plasma by HPLC analysis; format: ADME, cell-free
In short: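 Prodrug incubated in plasma at 37 °C, with percent remaining determined by HPLC to derive half-life.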

[2] = Stability in pH 7.4 buffer assessed as compound hydrolysis level after 2 hrs at 37 degC by HPLC analysis; format: physicochemical; conditions: pH 7.4, 2 h
In short: (§1)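 Prodrug incubated in buffer (0.1 M HCl, pH 5.8, 6.8 or 7.4) at 37 °C; percent of compound remaining determined by HPLC; remaining percentage reported after 3 h, stability meaning no hydrolysis after 2 h.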

[3] = Stability in pH 6.8 buffer assessed as compound remaining level at 37 degC by HPLC analysis; format: physicochemical; in short: as §1
[4] = Stability in 0.1M HCl solution assessed as compound remaining level at 37 degC by HPLC analysis; format: physicochemical; conditions: buffer; in short: as §1
[5] = Solubility in water at 1 mg at 25 degC by HPLC analysis; format: physicochemical
In short: (§2)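 Solubility determined in water or 0.067 M phosphate buffer at pH 5.8, 6.8 and 7.4. Values are reported in mg/mL; ND means below the detection limit.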

[6] = Solubility in pH 5.8 phosphate buffer at 1 mg at 25 degC by HPLC analysis; format: physicochemical; in short: as §2
[7] = Solubility in pH 6.8 phosphate buffer at 1 mg at 25 degC by HPLC analysis; format: physicochemical; conditions: BLD = below limit of detection; in short: as §2
Hepatitis B virus [8] = assay: Antiviral activity against HBV infected in human HepAD38 cells assessed as reduction in viral DNA levels incubated for 6 days by PCR analysis; format: functional, organism-based; conditions: HePAD38, 144 h
[9] = Cytotoxicity in human HepAD38 cells assessed as induction of cell killing; format: cell-based
[10] = Selectivity index, ratio of CC50 for cytotoxicity in human HepAD38 cells assessed as induction of cell killing to EC50 for antiviral activity against HBV infected in human HepAD38 cells assessed as reduction in viral DNA levels incubated for 6 days by PCR analysis; format: toxicity, cell-based; conditions: read-out: Ratio CC50/EC50
[11] = Intrinsic clearance in mouse liver microsomes; format: ADME, Microsome; conditions: read-out: CLH
Hepatitis B virus [12] = assay: Inhibition of HBsAg secretion in HBV infected human HepG2.2.15 cells at 2 uM for 4 days by ELISA; format: functional, organism-based; conditions: HepG2 2.2.15
In short: (§3)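 HepAD38 or HepG2.2.15 cells were treated at 2 µM for 4 days, with medium replaced every 2 days. Intracellular and extracellular DNA and RNA were quantified by qPCR or qRT-PCR, and HBeAg and HBsAg by ELISA. Results were compared with DMSO vehicle as mean ± SD, using a two-tailed t-test.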

Hepatitis B virus [13] = assay: Inhibition of HBsAg secretion in HBV infected human HepAD38 cells at 2 uM for 4 days by ELISA; format: functional, organism-based; in short: as §3
Hepatitis B virus [14] = assay: Antiviral activity against HBV infected in human HepAD38 cells assessed as inhibition of intracellular viral RNA accumulation at 2 uM for 4 days by qPCR or qRT-PCR relative to control; format: functional, organism-based; in short: as §3
Hepatitis B virus [15] = assay: Antiviral activity against HBV infected in human HepG2.2.15 cells assessed as inhibition of intracellular viral RNA accumulation at 2 uM for 4 days by qPCR or qRT-PCR relative to control; format: functional, organism-based; conditions: HepG2 2.2.15; in short: as §3
Hepatitis B virus [16] = assay: Antiviral activity against HBV infected in human HepAD38 cells assessed as inhibition of intracellular viral DNA accumulation at 2 uM for 4 days by qPCR or qRT-PCR relative to control; format: functional, organism-based; in short: as §3
Hepatitis B virus [17] = assay: Antiviral activity against HBV infected in human HepG2.2.15 cells assessed as inhibition of intracellular viral DNA accumulation at 2 uM for 4 days by qPCR or qRT-PCR relative to control; format: functional, organism-based; conditions: HepG2 2.2.15; in short: as §3
Hepatitis B virus [18] = assay: Antiviral activity against HBV infected in human HepG2.A64 cells containing reverse transcriptase L180M/T184L/M204V mutant assessed as reduction in viral replication incubated for 6 days by PCR analysis; format: functional, organism-based; conditions: HepG2.A64, 144 h
In short: (§4)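 Wild-type HBV replication measured in HepAD38 and HepG2.2.15 cells, lamivudine/entecavir-resistant HBV in HepG2.A64 cells (rtL180M+rtT184L+rtM204V) and multidrug-resistant HBV in HepG2.1403F cells (rtL180M+rtM204V+rtS202G+rtN236T). Read-out is reduction of HBV DNA. EC50 is reported as mean ± SD.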

Hepatitis B virus [19] = assay: Antiviral activity against multidrug-resistant HBV infected in human HepG2.1403F cells assessed as reduction in viral replication incubated for 6 days by PCR analysis; format: functional, organism-based; conditions: 144 h; in short: as §4
Hepatitis B virus [20] = assay: Antiviral activity against HBV infected in human HepG2.2.15 cells assessed as reduction in viral DNA levels incubated for 6 days by PCR analysis; format: functional, organism-based; conditions: HepG2 2.2.15, 144 h
[21] = Cytotoxicity in human HepG2 cells assessed as induction of cell killing; format: cell-based
Hepatitis B virus [22] = assay: Antiviral activity against HBV genotype D in hydrodynamic injection-based C57BL/6 mouse model of HBV infection assessed as inhibition of HBV replication at 50 mg/kg, po dosed once daily for 7 days by real-time PCR analysis; format: functional, organism-based
Hepatitis B virus [23] = assay: Antiviral activity against HBV genotype D in hydrodynamic injection-based C57BL/6 mouse model of HBV infection assessed as inhibition of serum HBV DNA level at 50 mg/kg, po dosed twice daily for 7 days by real-time PCR analysis; format: functional, organism-based
Hepatitis B virus [24] = assay: Antiviral activity against HBV genotype D in hydrodynamic injection-based C57BL/6 mouse model of HBV infection assessed as inhibition of liver HBV DNA level at 50 mg/kg, po dosed twice daily for 7 days by real-time PCR analysis; format: functional, organism-based
Hepatitis B virus [25] = assay: Antiviral activity against HBV genotype D in hydrodynamic injection-based C57BL/6 mouse model of HBV infection assessed as inhibition of serum HBV DNA level at 100 mg/kg, po dosed twice daily for 7 days by real-time PCR analysis; format: functional, organism-based
Hepatitis B virus [26] = assay: Antiviral activity against HBV genotype D in hydrodynamic injection-based C57BL/6 mouse model of HBV infection assessed as inhibition of liver HBV DNA level at 100 mg/kg, po dosed twice daily for 7 days by real-time PCR analysis; format: functional, organism-based
[27] = Half life in C57BL/6 mouse at 20 mg/kg, iv measured from 5 mins to 24 hrs by HPLC analysis; format: ADME, organism-based; conditions: in vivo
In short: (§5)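 Male C57BL/6 mice, n=3. Dosing 20 mg/kg i.v. or 100 mg/kg p.o. of parent; prodrug p.o. at 100 or 200 mg/kg. The parent compound was measured in blood/plasma and in liver from 5 min onward. Readouts were Cmax, Tmax, t1/2, CL, AUC and oral bioavailability.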

[28] = Clearance in C57BL/6 mouse at 20 mg/kg, iv measured from 5 mins to 24 hrs by HPLC analysis; format: ADME, organism-based; conditions: in vivo; in short: as §5
[29] = AUC in C57BL/6 mouse plasma at 20 mg/kg, iv measured from 5 mins to 24 hrs by HPLC analysis; format: ADME, organism-based; parameters: dose 20 mg/kg, time upper 24 hr, time lower 0.083 hr, route intravenous; in short: as §5
[30] = AUC in C57BL/6 mouse plasma at 100 mg/kg, po measured from 5 mins to 24 hrs by HPLC analysis; format: ADME, organism-based; parameters: time upper 24 hr, dose 100 mg/kg, time lower 0.083 hr, route oral; in short: as §5
[31] = AUC in C57BL/6 mouse liver at 20 mg/kg, iv measured from 5 mins to 24 hrs by HPLC analysis; format: ADME, organism-based; parameters: time lower 0.083 hr, dose 20 mg/kg, time upper 24 hr, route intravenous; conditions: in vivo; in short: as §5
[32] = AUC in C57BL/6 mouse liver at 100 mg/kg, po measured from 5 mins to 24 hrs by HPLC analysis; format: ADME, organism-based; parameters: time 0.083-24 hr, dose 100 mg/kg, route oral; conditions: in vivo; in short: as §5
[33] = Tmax in C57BL/6 mouse blood at 100 mg/kg, po measured from 5 mins to 24 hrs by HPLC analysis; format: ADME, organism-based
In short: (§6)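 Male C57BL/6 mice, single oral dose of prodrug at 100 or 200 mg/kg; blood and liver levels of the parent compound measured over time; N=3; Tmax taken from the concentration–time profiles.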

[34] = Cmax in C57BL/6 mouse blood at 100 mg/kg, po measured from 5 mins to 24 hrs by HPLC analysis; format: ADME, organism-based; parameters: dose 100 mg/kg, route oral; in short: as §5
[35] = Tmax in C57BL/6 mouse liver at 100 mg/kg, po measured from 5 mins to 24 hrs by HPLC analysis; format: ADME, organism-based; in short: as §6
[36] = Cmax in C57BL/6 mouse liver at 100 mg/kg, po measured from 5 mins to 24 hrs by HPLC analysis; format: ADME, organism-based; parameters: dose 100 mg/kg, route oral; conditions: in vivo; in short: as §5
[37] = Oral bioavailability in C57BL/6 mouse liver at 100 mg/kg measured from 5 mins to 24 hrs by HPLC analysis; format: ADME, organism-based; in short: as §5
[38] = Drug level in C57BL/6 mouse liver at 100 mg/kg, po measured after 5 mins by HPLC analysis; format: ADME, organism-based; conditions: in vivo
[39] = Stability in pH 7.4 buffer assessed as compound remaining level after 3 hrs at 37 degC by HPLC analysis; format: physicochemical; conditions: read-out: Stability; in short: as §1
[40] = Stability in pH 5.8 buffer assessed as compound remaining level at 37 degC by HPLC analysis; format: physicochemical; in short: as §1
Hepatitis B virus [41] = assay: Antiviral activity against HBV infected in human HepAD38 cells; format: functional, organism-based

Cc1cc(Nc2nn(C3CC3)c3cnc(S(=O)(=O)N4CCC(OC(=O)CN(C)C)CC4)cc23)ccc1F.O=C(O)C(F)(F)F
half-life [1]: 47.2 min
Stability [2]: Stable
Stability [3]: Unstable
Stability [4]: Stable
solubility [5]: 1510 µg/mL
solubility [6]: 290 µg/mL
solubility [7]: Bld

Cc1cc(Nc2nn(C3CC3)c3cnc(S(=O)(=O)N4CCC(O)CC4)cc23)ccc1F
EC50 (Hepatitis B virus [8]): 34 nM
CC50 [9]: > 100000 nM
selectivity ratio at 144 h [10]: > 2940
microsomal CLint [11]: 10.3 µL/min/mg
inhibition (Hepatitis B virus [12]): inactive
inhibition (Hepatitis B virus [13]): inactive
inhibition (Hepatitis B virus [14]): Active
inhibition (Hepatitis B virus [15]): Active
inhibition (Hepatitis B virus [16]): Active
inhibition (Hepatitis B virus [17]): Active
EC50 (Hepatitis B virus [18]): 0.25 nM
EC50 (Hepatitis B virus [19]): 0.33 nM
EC50 (Hepatitis B virus [20]): 3.5 nM
CC50 [21]: > 100000 nM
solubility [7]: Bld
Activity (Hepatitis B virus [22]): inactive
Activity (Hepatitis B virus [23]): inactive
Activity (Hepatitis B virus [24]): inactive
Activity (Hepatitis B virus [25]): inactive
Activity (Hepatitis B virus [26]): inactive
half-life [27]: 37.8 min
clearance [28]: 2.33 mL/min
AUC [29]: 2600 ng·h/mL
AUC [30]: 1580 ng·h/mL
AUC [31]: 62 nmol·h/g
AUC [32]: 142 nmol·h/g
Tmax [33]: 30 min
Cmax [34]: 1190 nM
Tmax [35]: 30 min
Cmax [36]: 32 nmol/g
bioavailability [37]: 12%
Drug uptake [38]: > 10 nmol/g

Cc1cc(Nc2nn(C3CC3)c3cnc(S(=O)(=O)N4CCC(OC(=O)[C@H](C)N)CC4)cc23)ccc1F.O=C(O)C(F)(F)F
half-life [1]: 31.2 min
remaining at 3 h [39]: 55.6%
Stability [3]: 80.2%
Stability [40]: 85.7%

COc1ccccc1/C(Br)=C(\NC(=O)c1ccc([N+](=O)[O-])cc1)C(=O)N1CCCCC1
EC50 (Hepatitis B virus [41]): 130 nM
inhibition (Hepatitis B virus [12]): inactive
inhibition (Hepatitis B virus [13]): inactive
inhibition (Hepatitis B virus [14]): Active
inhibition (Hepatitis B virus [16]): Active
inhibition (Hepatitis B virus [17]): Active

Reference: ChEMBL document CHEMBL4602735, “Discovery of (1H-Pyrazolo[3,4-c]pyridin-5-yl)sulfonamide Analogues as Hepatitis B Virus Capsid Assembly Modulators by Conformation Constraint” (J Med Chem, 2020)
